Holding throughout (type): nucleic-acid assay
Assay [1] concerns Nucleic Acid. Description: Binding affinity to synthetic double stranded DNA D1 at 1.5 uM at pH 7.2 by thermal denaturation study. Summed up:
(§1)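 Parallel triplex melting: target duplex assembled from strands at 1.0 µM each, TFO third strand added at 1.5 µM. Buffer 20 mM sodium cacodylate, 100 mM NaCl, 10 mM MgCl₂, at the pH of the line. Samples heated to 80 °C for 5 min, cooled to 5 °C and held 30 min. Absorbance read at 260 nm while heating at 1.0 °C/min; Tm taken as the first-derivative maximum.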

Assay [2] has as its system Nucleic Acid. Description: Binding affinity to synthetic double stranded DNA D4 at 1.5 uM at pH 6.0 by thermal denaturation study. A digest of the protocol:
as §1

In assay [3] the test system is Nucleic Acid. Briefly: Binding affinity to synthetic oligonucleotide ON20 at 1.0 uM at pH 7.0 by thermal denaturation study. Summed up:
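DNA/RNA antiparallel duplex: each strand at 1.0 µM in 10 mM sodium phosphate, 140 mM NaCl, 1 mM EDTA, pH 7.0. Heated to 80 °C for 5 min, cooled to 5 °C and held 30 min. Absorbance followed at 260 nm during a 1.0 °C/min temperature ramp; Tm is the first-derivative maximum.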

Assay [4] concerns Nucleic Acid. Description: Binding affinity to synthetic double stranded DNA D1 at 1.5 uM at pH 5.0 by thermal denaturation study. Summed up: as §1
The test system of assay [5] is Nucleic Acid. Briefly: Binding affinity to synthetic oligonucleotide ON19 at 1.0 uM at pH 6.0 by thermal denaturation study. A digest of the protocol:
(§2)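 Duplex melting: complementary strands at 1.0 µM each in 20 mM sodium cacodylate, 100 mM NaCl, 10 mM MgCl₂, at the pH of the line. Annealed at 80 °C for 5 min, then cooled to 5 °C and held 30 min. UV absorbance read at 260 nm with heating at 1.0 °C/min; Tm is the maximum of the first-derivative curve.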

For assay [6], the system named is Nucleic Acid. Briefly: Binding affinity to synthetic double stranded DNA D1 at 1.5 uM at pH 6.0 by thermal denaturation study. Summed up:
as §1

The test system of assay [7] is Nucleic Acid. Briefly: Binding affinity to synthetic oligonucleotide ON18 at 1.0 uM at pH 6.0 by thermal denaturation study. Summed up:
as §2

The test system of assay [8] is Nucleic Acid. Description: Binding affinity to synthetic double stranded DNA D3 at 1.5 uM at pH 6.0 by thermal denaturation study. A digest of the protocol:
as §1

For assay [9], the system named is Nucleic Acid. Description: Binding affinity to synthetic double stranded DNA D2 at 1.5 uM at pH 6.0 by thermal denaturation study. A digest of the protocol: as §1
Assay [10] relates to Nucleic Acid. Briefly: Binding affinity to synthetic oligonucleotide ON19 at 1.0 uM at pH 7.2 by thermal denaturation study. Summed up:
as §2

In ChEMBL document CHEMBL1151702, “Using an aryl phenanthroimidazole moiety as a conjugated flexible intercalator to improve the hybridization efficiency of a triplex-forming oligonucleotide” (Bioorg Med Chem, 2008) one finds Tm data, which are given here for 5 compounds.

Usually Tm stands for the temperature at which the thermal transition is half complete. For the compound `Cc1cn([C@H]2C[C@H](OP(=O)(O)OC[C@H]3O[C@@H](n4cc(C)c(=O)[nH]c4=O)C[C@@H]3OP(=O)(O)OC[C@H]3O[C@@H](n4cc(C)c(=O)[nH]c4=O)C[C@@H]3OP(=O)(O)OC[C@H]3O[C@@H](n4ccc(N)nc4=O)C[C@@H]3OP(=O)(O)OC[C@H]3O[C@@H](n4cc(C)c(=O)[nH]c4=O)C[C@@H]3OP(=O)(O)OC[C@H]3O[C@@H](n4cc(C)c(=O)[nH]c4=O)C[C@@H]3OP(=O)(O)OC[C@H]3O[C@@H](n4cc(C)c(=O)[nH]c4=O)C[C@@H]3O[PH](O)(O)OC[C@H]3O[C@@H](n4cc(C)c(=O)[nH]c4=O)C[C@@H]3OP(=O)(O)OC[C@H]3O[C@@H](n4cc(C)c(=O)[nH]c4=O)C[C@@H]3OP(=O)(O)OC[C@H]3O[C@@H](n4cc(C)c(=O)[nH]c4=O)C[C@@H]3O)[C@@H](COP(=O)(O)O[C@H]3C[C@H](n4ccc(N)nc4=O)O[C@@H]3COP(=O)(O)O[C@H]3C[C@H](n4ccc(N)nc4=O)O[C@@H]3COP(=O)(O)O[C@H]3C[C@H](n4ccc(N)nc4=O)O[C@@H]3COP(=O)(O)O[C@H]3C[C@H](n4ccc(N)nc4=O)O[C@@H]3CO)O2)c(=O)[nH]c1=O`, the Tm in assay [1] is under 5 °C; in [2] it was under 5 °C; in assay [3] it was 52 °C; in assay [4], 55 °C; in assay [5] it was 49.5 °C; in assay [6], 28 °C. Moreover, the Tm in assay [7] was 19 °C; in assay [8], under 5 °C; in assay [9], under 5 °C; in [10] it was 49.5 °C.

For the compound `Cc1cn([C@H]2C[C@H](OP(=O)(O)OC[C@H]3O[C@@H](n4ccc(N)nc4=O)C[C@@H]3OP(=O)(O)OC[C@H]3O[C@@H](n4cc(C)c(=O)[nH]c4=O)C[C@@H]3OP(=O)(O)OC[C@H]3O[C@@H](n4cc(C)c(=O)[nH]c4=O)C[C@@H]3OP(=O)(O)OC[C@H]3O[C@@H](n4cc(C)c(=O)[nH]c4=O)C[C@@H]3O[PH](O)(O)OC[C@H]3O[C@@H](n4cc(C)c(=O)[nH]c4=O)C[C@@H]3OP(=O)(O)OC[C@H]3O[C@@H](n4cc(C)c(=O)[nH]c4=O)C[C@@H]3OP(=O)(O)OC[C@H]3O[C@@H](n4cc(C)c(=O)[nH]c4=O)C[C@@H]3O)[C@@H](COC[C@H](CCOc3ccc(-c4nc5c6ccccc6c6ccccc6c5[nH]4)c4ccccc34)OP(=O)(O)O[C@H]3C[C@H](n4cc(C)c(=O)[nH]c4=O)O[C@@H]3COP(=O)(O)O[C@H]3C[C@H](n4cc(C)c(=O)[nH]c4=O)O[C@@H]3COP(=O)(O)O[C@H]3C[C@H](n4ccc(N)nc4=O)O[C@@H]3COP(=O)(O)O[C@H]3C[C@H](n4ccc(N)nc4=O)O[C@@H]3COP(=O)(O)O[C@H]3C[C@H](n4ccc(N)nc4=O)O[C@@H]3COP(=O)(O)O[C@H]3C[C@H](n4ccc(N)nc4=O)O[C@@H]3CO)O2)c(=O)[nH]c1=O`, the Tm in assay [1] amounted to 18.5 °C; in assay [2] it was 25.5 °C; in [3], 49.5 °C; in assay [4], 55 °C; in assay [5], 46.5 °C; in assay [6], 40.5 °C. Further, the Tm in assay [7] came out at 21.5 °C; in assay [8], 21 °C; in assay [9], 16.5 °C; in assay [10], 46 °C.

Regarding `Cc1cn([C@H]2C[C@H](OP(=O)(O)OC[C@H]3O[C@@H](n4ccc(N)nc4=O)C[C@@H]3OP(=O)(O)OC[C@H]3O[C@@H](n4cc(C)c(=O)[nH]c4=O)C[C@@H]3OP(=O)(O)OC[C@H]3O[C@@H](n4cc(C)c(=O)[nH]c4=O)C[C@@H]3OP(=O)(O)OC[C@H]3O[C@@H](n4cc(C)c(=O)[nH]c4=O)C[C@@H]3O[PH](O)(O)OC[C@H]3O[C@@H](n4cc(C)c(=O)[nH]c4=O)C[C@@H]3OP(=O)(O)OC[C@H]3O[C@@H](n4cc(C)c(=O)[nH]c4=O)C[C@@H]3OP(=O)(O)OC[C@H]3O[C@@H](n4cc(C)c(=O)[nH]c4=O)C[C@@H]3O)[C@@H](COC[C@H](CCOc3ccc(-c4nc5c6ccccc6c6ccccc6c5[nH]4)cc3)OP(=O)(O)O[C@H]3C[C@H](n4cc(C)c(=O)[nH]c4=O)O[C@@H]3COP(=O)(O)O[C@H]3C[C@H](n4cc(C)c(=O)[nH]c4=O)O[C@@H]3COP(=O)(O)O[C@H]3C[C@H](n4ccc(N)nc4=O)O[C@@H]3COP(=O)(O)O[C@H]3C[C@H](n4ccc(N)nc4=O)O[C@@H]3COP(=O)(O)O[C@H]3C[C@H](n4ccc(N)nc4=O)O[C@@H]3COP(=O)(O)O[C@H]3C[C@H](n4ccc(N)nc4=O)O[C@@H]3CO)O2)c(=O)[nH]c1=O`, the Tm was determined as 26 °C in assay [1]; 31.5 °C in [2]; 53 °C in assay [3]; 59.5 °C in [4]; 50.5 °C in [5]; 46.5 °C in assay [6]. Also, the Tm was determined as 31.5 °C in assay [7], 29.5 °C in assay [8], 23 °C in assay [9] and 50.5 °C in assay [10].

Turning to `Cc1cn([C@H]2C[C@H](OP(=O)(O)OC[C@H]3O[C@@H](n4ccc(N)nc4=O)C[C@@H]3OP(=O)(O)OC[C@H]3O[C@@H](n4cc(C)c(=O)[nH]c4=O)C[C@@H]3OP(=O)(O)OC[C@H]3O[C@@H](n4cc(C)c(=O)[nH]c4=O)C[C@@H]3OP(=O)(O)OC[C@H]3O[C@@H](n4cc(C)c(=O)[nH]c4=O)C[C@@H]3O[PH](O)(O)OC[C@H]3O[C@@H](n4cc(C)c(=O)[nH]c4=O)C[C@@H]3OP(=O)(O)OC[C@H]3O[C@@H](n4cc(C)c(=O)[nH]c4=O)C[C@@H]3OP(=O)(O)OC[C@H]3O[C@@H](n4cc(C)c(=O)[nH]c4=O)C[C@@H]3O)[C@@H](COC[C@H](COCc3ccc(C#Cc4ccc5ccc6cccc7ccc4c5c67)cc3)OP(=O)(O)O[C@H]3C[C@H](n4cc(C)c(=O)[nH]c4=O)O[C@@H]3COP(=O)(O)O[C@H]3C[C@H](n4cc(C)c(=O)[nH]c4=O)O[C@@H]3COP(=O)(O)O[C@H]3C[C@H](n4ccc(N)nc4=O)O[C@@H]3COP(=O)(O)O[C@H]3C[C@H](n4ccc(N)nc4=O)O[C@@H]3COP(=O)(O)O[C@H]3C[C@H](n4ccc(N)nc4=O)O[C@@H]3COP(=O)(O)O[C@H]3C[C@H](n4ccc(N)nc4=O)O[C@@H]3CO)O2)c(=O)[nH]c1=O`, the Tm in [1] was 28 °C; in assay [2] it was 28.5 °C; in assay [4] it was 59 °C; in assay [5], 46.5 °C; in assay [6], 45.5 °C; in assay [7] it was 33.5 °C. Besides, the results for the Tm in assay [8], in [9] and in assay [10] were 34.5 °C, 27 °C and 45.5 °C, respectively.

Turning to `Cc1cn([C@H]2C[C@H](OP(=O)(O)OC[C@H]3O[C@@H](n4ccc(N)nc4=O)C[C@@H]3OP(=O)(O)OC[C@H]3O[C@@H](n4cc(C)c(=O)[nH]c4=O)C[C@@H]3OP(=O)(O)OC[C@H]3O[C@@H](n4cc(C)c(=O)[nH]c4=O)C[C@@H]3OP(=O)(O)OC[C@H]3O[C@@H](n4cc(C)c(=O)[nH]c4=O)C[C@@H]3O[PH](O)(O)OC[C@H]3O[C@@H](n4cc(C)c(=O)[nH]c4=O)C[C@@H]3OP(=O)(O)OC[C@H]3O[C@@H](n4cc(C)c(=O)[nH]c4=O)C[C@@H]3OP(=O)(O)OC[C@H]3O[C@@H](n4cc(C)c(=O)[nH]c4=O)C[C@@H]3O)[C@@H](COC[C@H](CCOc3ccc(-c4ncc[nH]4)c4ccccc34)OP(=O)(O)O[C@H]3C[C@H](n4cc(C)c(=O)[nH]c4=O)O[C@@H]3COP(=O)(O)O[C@H]3C[C@H](n4cc(C)c(=O)[nH]c4=O)O[C@@H]3COP(=O)(O)O[C@H]3C[C@H](n4ccc(N)nc4=O)O[C@@H]3COP(=O)(O)O[C@H]3C[C@H](n4ccc(N)nc4=O)O[C@@H]3COP(=O)(O)O[C@H]3C[C@H](n4ccc(N)nc4=O)O[C@@H]3COP(=O)(O)O[C@H]3C[C@H](n4ccc(N)nc4=O)O[C@@H]3CO)O2)c(=O)[nH]c1=O`, the Tm in assay [4] is 33 °C; in assay [6], 10.5 °C.
